Data published in ChEMBL document CHEMBL2150880, “Discovery and characterization of small molecule inhibitors of the BET family bromodomains” (J Med Chem, 2011).
Active and inactive are the calls of the source. No cut-off for these calls is given here.

How the values were obtained:
HepG2 [1] = experiment: Induction of human ApoA1 gene expression in stably transfected human HepG2 cells coexpressing luciferase reporter gene after 18 hrs by luminescence assay; type: functional, cell-based
HepG2 [2] = experiment: Induction of human LDL-R gene expression in stably transfected human HepG2 cells coexpressing luciferase reporter gene at 0.001 to 10 uM after 18 hrs by luminescence assay; type: functional, cell-based
Outline: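 Selectivity counter-screen run in parallel under the same conditions as the ApoA1 reporter: HepG2 cells stably carrying an LDL-receptor promoter–luciferase reporter, 18 h with or without compound in 0.5% DMSO, then Bright Glo luminescence read after 10 min.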

HepG2 [3] = experiment: Induction of human ApoA1 gene expression in stably transfected human HepG2 cells coexpressing luciferase reporter gene at 1 uM after 18 hrs by luminescence assay relative to control; type: functional
CREB-binding protein = CREB-binding protein (Homo sapiens, UniProt Q92793); experiment: Binding affinity to CREBBP by isothermal titration calorimetric analysis
CREB-binding protein, sequence (Q92793 whole entry, the tested form may be a part): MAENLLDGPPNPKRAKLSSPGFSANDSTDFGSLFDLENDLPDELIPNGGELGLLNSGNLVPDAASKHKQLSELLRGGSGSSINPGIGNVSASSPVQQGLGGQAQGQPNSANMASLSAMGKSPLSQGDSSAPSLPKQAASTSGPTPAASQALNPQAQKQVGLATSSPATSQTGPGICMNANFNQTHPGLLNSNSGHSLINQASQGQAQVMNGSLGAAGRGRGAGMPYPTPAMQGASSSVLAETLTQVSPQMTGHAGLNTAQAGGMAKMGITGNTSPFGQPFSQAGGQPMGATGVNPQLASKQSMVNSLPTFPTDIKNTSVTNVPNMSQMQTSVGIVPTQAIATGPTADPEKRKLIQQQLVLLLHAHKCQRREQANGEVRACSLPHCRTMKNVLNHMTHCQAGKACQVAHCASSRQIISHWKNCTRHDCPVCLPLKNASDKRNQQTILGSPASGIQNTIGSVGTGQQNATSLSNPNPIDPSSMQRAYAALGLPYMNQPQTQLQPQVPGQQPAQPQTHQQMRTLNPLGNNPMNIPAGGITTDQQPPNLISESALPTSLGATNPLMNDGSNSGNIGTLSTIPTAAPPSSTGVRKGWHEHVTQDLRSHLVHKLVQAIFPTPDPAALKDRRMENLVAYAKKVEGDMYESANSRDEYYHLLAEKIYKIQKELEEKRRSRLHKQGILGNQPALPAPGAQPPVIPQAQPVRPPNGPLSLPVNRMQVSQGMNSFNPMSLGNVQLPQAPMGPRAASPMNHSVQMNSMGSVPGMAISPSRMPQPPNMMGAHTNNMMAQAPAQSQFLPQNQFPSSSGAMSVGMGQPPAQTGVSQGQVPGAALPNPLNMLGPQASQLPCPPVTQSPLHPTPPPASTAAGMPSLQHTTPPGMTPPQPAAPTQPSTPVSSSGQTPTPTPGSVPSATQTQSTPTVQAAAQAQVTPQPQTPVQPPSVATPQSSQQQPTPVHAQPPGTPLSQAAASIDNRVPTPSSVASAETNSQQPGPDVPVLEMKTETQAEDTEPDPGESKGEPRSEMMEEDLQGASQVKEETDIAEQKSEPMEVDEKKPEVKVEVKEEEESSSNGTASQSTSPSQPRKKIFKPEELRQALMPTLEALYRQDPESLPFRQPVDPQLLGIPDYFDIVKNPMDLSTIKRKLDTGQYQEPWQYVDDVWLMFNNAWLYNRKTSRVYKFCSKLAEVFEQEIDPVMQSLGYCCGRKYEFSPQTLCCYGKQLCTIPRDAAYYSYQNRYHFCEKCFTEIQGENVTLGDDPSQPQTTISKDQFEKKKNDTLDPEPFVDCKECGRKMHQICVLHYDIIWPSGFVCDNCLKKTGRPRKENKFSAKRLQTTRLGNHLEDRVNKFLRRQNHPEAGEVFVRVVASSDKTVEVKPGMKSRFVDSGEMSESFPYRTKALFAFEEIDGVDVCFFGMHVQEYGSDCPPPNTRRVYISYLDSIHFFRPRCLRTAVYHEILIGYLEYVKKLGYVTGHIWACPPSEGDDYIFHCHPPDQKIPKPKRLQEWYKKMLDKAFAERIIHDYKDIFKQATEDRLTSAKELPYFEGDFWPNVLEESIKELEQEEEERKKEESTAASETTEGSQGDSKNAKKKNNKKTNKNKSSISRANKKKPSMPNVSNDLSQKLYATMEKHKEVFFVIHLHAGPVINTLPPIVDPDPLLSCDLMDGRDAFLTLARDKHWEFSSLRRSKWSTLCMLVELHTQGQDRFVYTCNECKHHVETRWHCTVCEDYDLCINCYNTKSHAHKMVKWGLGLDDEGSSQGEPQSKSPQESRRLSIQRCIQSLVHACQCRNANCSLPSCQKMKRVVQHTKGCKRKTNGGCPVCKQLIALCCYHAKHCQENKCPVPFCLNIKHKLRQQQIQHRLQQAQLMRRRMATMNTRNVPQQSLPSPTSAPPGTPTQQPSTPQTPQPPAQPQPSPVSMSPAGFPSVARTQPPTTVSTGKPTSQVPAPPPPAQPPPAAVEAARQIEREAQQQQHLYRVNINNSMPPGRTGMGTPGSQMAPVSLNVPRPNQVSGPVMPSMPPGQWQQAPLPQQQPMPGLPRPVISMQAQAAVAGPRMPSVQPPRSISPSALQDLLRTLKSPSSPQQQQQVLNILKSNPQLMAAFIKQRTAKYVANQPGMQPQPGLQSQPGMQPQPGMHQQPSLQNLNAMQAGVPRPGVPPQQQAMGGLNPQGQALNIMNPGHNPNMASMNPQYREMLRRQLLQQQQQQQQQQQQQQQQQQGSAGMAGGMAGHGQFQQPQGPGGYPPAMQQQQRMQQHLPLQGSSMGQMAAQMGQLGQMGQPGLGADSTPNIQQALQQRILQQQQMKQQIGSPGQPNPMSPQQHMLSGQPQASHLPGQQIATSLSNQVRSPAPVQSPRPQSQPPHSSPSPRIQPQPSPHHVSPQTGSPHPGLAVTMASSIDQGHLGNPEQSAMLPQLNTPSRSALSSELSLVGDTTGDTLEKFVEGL

[4] = target: T1, ATPase family AAA domain-containing protein 2 (Homo sapiens, UniProt Q6PL18); experiment: Binding affinity to ATAD2 by isothermal titration calorimetric analysis
T1 sequence (Q6PL18 whole entry): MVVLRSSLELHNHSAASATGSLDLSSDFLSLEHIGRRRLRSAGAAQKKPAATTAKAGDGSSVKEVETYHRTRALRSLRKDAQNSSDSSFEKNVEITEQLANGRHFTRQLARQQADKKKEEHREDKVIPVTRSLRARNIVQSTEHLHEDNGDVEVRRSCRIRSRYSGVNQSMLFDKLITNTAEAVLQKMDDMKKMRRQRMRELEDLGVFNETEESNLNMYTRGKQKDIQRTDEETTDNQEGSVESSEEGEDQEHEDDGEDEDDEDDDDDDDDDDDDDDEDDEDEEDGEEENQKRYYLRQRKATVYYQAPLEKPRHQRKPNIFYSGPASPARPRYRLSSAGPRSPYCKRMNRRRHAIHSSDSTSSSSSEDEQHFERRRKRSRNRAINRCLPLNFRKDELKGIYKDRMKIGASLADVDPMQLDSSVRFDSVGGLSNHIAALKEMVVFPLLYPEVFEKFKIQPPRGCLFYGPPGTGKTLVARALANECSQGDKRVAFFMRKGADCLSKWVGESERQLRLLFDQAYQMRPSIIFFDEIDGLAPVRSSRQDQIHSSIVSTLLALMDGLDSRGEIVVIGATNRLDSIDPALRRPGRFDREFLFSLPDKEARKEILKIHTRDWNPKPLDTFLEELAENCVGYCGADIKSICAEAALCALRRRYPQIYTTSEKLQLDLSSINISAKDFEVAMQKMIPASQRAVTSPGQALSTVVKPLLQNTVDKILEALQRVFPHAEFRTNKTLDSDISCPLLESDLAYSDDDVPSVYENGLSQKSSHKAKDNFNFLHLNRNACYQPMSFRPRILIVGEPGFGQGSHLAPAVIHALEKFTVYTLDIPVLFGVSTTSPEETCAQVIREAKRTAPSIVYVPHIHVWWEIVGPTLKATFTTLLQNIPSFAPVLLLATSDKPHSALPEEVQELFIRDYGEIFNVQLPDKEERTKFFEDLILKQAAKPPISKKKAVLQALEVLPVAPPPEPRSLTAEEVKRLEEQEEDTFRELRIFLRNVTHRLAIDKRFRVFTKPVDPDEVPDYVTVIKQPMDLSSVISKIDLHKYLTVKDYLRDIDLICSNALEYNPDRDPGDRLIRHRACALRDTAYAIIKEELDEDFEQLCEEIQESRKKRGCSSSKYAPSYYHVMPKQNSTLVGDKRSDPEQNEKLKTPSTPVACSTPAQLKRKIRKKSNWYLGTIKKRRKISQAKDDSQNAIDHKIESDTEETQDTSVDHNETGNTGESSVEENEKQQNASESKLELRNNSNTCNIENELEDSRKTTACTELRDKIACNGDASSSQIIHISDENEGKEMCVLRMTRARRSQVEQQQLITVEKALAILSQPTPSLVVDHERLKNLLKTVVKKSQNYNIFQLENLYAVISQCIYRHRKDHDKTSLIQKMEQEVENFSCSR

HepG2 [5] = experiment: Induction of human ApoA1 gene expression in stably transfected human HepG2 cells coexpressing luciferase reporter gene after 18 hrs by luminescence assay relative to control; type: functional
HepG2 [6] = experiment: Induction of human ApoA1 protein synthesis in human HepG2 cells assessed as neosynthesised radiolabeled protein secretion after 6 hrs by SDS PAGE analysis in presence of [35S]methionine; type: functional, cell-based
Outline: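 Confluent HepG2 cells were exposed to compound for 48 h in BME with 1% FCS. Compound was re-added in Met/Cys-depleted RPMI-1640 containing 35S-methionine for 6 h at 37 °C. Secreted labelled proteins were separated on 5–12% SDS-PAGE, and ApoA1 was quantified by phosphorimaging.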

HepG2 [7] = experiment: Induction of human ApoA1 gene expression in stably transfected human HepG2 cells coexpressing luciferase reporter gene at 0.001 to 10 uM after 18 hrs by luminescence assay; type: functional, cell-based
Outline: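 HepG2 cells stably carrying an ApoA1 promoter–luciferase reporter were incubated 18 h with or without freshly diluted compound in 0.5% DMSO. Bright Glo reagent was then added, and luminescence was read after 10 min with substrate.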

Row | Structure (SMILES) | Activity (HepG2 [1]) | EC50 (HepG2 [1]; HepG2, 18 h) | Activity (HepG2 [2]) | fold change (FC) (HepG2 [3]) | Kd (CREB-binding protein) | Kd [4] | fold change (FC) (HepG2 [5]) | Activity (HepG2 [6]) | Activity (HepG2 [7])
1 | Cc1nnc2n1-c1ccccc1C(c1ccccc1)=NC2NC(=O)OCc1ccccc1 (configuration not stated) | Dose-dependent effect | 0.44 µM | inactive | 3 | > 50 µM | > 50 µM | 4.5 | – | –
2 | CCNC(=O)C[C@@H]1N=C(c2ccc(Cl)cc2)c2cc(OC)ccc2-n2c(C)nnc21 | Dose-dependent effect | – | inactive | – | – | – | – | Active | –
3 | CCNC(=O)C[C@H]1N=C(c2ccc(Cl)cc2)c2cc(OC)ccc2-n2c(C)nnc21 | – | – | inactive | – | – | – | – | – | inactive
